Values after ≈ are worked out from the molar mass of the structure shown.

Data set [1] relates to Mycobacterium tuberculosis. The data set is described as follows: Antimycobacterial activity against Mycobacterium tuberculosis H37Rv measured by MABA assay. The format is functional. In short, it runs like this: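 Microplate Alamar Blue assay against replicating M. tuberculosis H37Rv or clinical isolates. MIC is the lowest concentration giving ≥90% reduction in fluorescence relative to the mean of replicate bacterium-only controls.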

Data set [2] is described as follows: Selectivity index, Ratio of IC50 for Vero cells over MIC for Mycobacterium tuberculosis H37Rv. The format is toxicity. Conditions: monkey.
Data set [3] can be described thus: Cytotoxicity against African green monkey Vero cells measured by MTT assay. The format is toxicity, cell-based. To be noted: African green monkey (Chlorocebus sabaeus). In short, it runs like this:
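Vero, HepG2 and mouse J774A.1 cells grown in RPMI 1640 with 10% FBS. MTT read-out in 96-well format.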

`COC(=O)NC(=O)c1ccsc1NC(=O)c1ccc(S(=O)(=O)NC23CC4CC(CC(C4)C2)C3)cc1` displayed an MIC in data set [1] of 1.96 µg/mL (≈ 3.79 µM).
The compound `O=C(NC(=O)c1ccsc1NC(=O)c1ccc(S(=O)(=O)N2CCCCC2)cc1)OCC(F)(F)F` gave an MIC in data set [1] of 29.7 µg/mL (≈ 57.2 µM).
On the same count and under the same terms, the same measure for `CCOC(=O)NC(=O)c1ccsc1NC(=O)c1ccc(S(=O)(=O)Nc2ccc(OC)cc2)cc1`: 3.64 µg/mL (≈ 7.23 µM); for `O=C(Nc1sccc1C(=O)Nc1ccccn1)c1ccc(S(=O)(=O)N2CCCCC2)cc1`: 29.6 µg/mL (≈ 62.9 µM).
`CCCOC(=O)NC(=O)c1ccsc1NC(=O)c1ccc(S(=O)(=O)N2CCCCC2)cc1` displayed an MIC in data set [1] of 0.051 µg/mL (≈ 0.106 µM). Further, the selectivity ratio in data set [2] is 1110. Further, in data set [3], the half-maximal inhibitory concentration (IC50) was 56.6 µg/mL (≈ 118 µM).
For the compound `COC(=O)NC(=O)c1ccsc1NC(=O)c1ccc(S(=O)(=O)N2CCC(c3ccccc3)CC2)cc1`, the MIC in data set [1] is > 32 µg/mL.
The same measure, in the same setting: the value for `COC(=O)NC(=O)c1ccsc1NC(=O)c1ccc(S(=O)(=O)N2CCC(O)CC2)cc1` was 3.67 µg/mL (≈ 7.85 µM).
In data set [1], `CCOC(=O)NC(=O)c1ccsc1NC(=O)c1ccc(S(=O)(=O)Nc2ccccc2)cc1` gave a minimal inhibitory concentration (MIC) of 0.7 µg/mL (≈ 1.48 µM). Further, the selectivity ratio in data set [2] came out at 21. Also, the IC50 in data set [3] worked out at 14.5 µg/mL (≈ 30.6 µM).
With `COC(=O)NC(=O)c1ccsc1NC(=O)c1ccc(S(=O)(=O)N2CCC(=O)CC2)cc1`, 3.52 µg/mL (≈ 7.56 µM) was the least that counted as inhibitory in data set [1] (MIC).
In turn, `CCOC(=O)NC(=O)c1ccsc1NC(=O)c1ccc(S(=O)(=O)Nc2ccc(OC(F)(F)F)cc2)cc1` returned an MIC in data set [1] of 26.3 µg/mL (≈ 47.2 µM).
Still for that read-out and setting: the value for `O=C(NC(=O)c1ccsc1NC(=O)c1ccc(S(=O)(=O)N2CCOCC2)cc1)OCC(F)(F)F` was 30.4 µg/mL (≈ 58.4 µM).
Regarding `Cc1ccnc(NC(=O)c2ccsc2NC(=O)c2ccc(S(=O)(=O)N3CCOCC3)cc2)n1`, it took 0.87 µg/mL (≈ 1.78 µM) to inhibit growth in data set [1] (MIC). For the same compound, in data set [2], the selectivity ratio turned out to be 49. In data set [3], this compound yielded an IC50 of 42.7 µg/mL (≈ 87.6 µM).
In the same order, the values of `CCN(C)S(=O)(=O)c1ccc(C(=O)Nc2sccc2C(=O)NC(=O)OC)cc1` are 0.49 µg/mL (≈ 1.15 µM), 21 and 10.4 µg/mL (≈ 24.5 µM).
Regarding `CCOC(=O)NC(=O)c1ccsc1NC(=O)c1ccc(S(=O)(=O)Nc2ccccn2)cc1`, the MIC in data set [1] came out at 1.55 µg/mL (≈ 3.27 µM).
For the compound `CCOC(=O)NC(=O)c1ccsc1NC(=O)c1ccc(S(=O)(=O)N2CCC(OC)CC2)cc1`, the MIC in data set [1] came to 0.03 µg/mL (≈ 0.0605 µM). Besides, the selectivity ratio in data set [2] came out at 701. In addition, in data set [3], the midpoint of inhibition, the IC50, lay at 21 µg/mL (≈ 42.4 µM).
`COC(=O)NC(=O)c1ccsc1NC(=O)c1ccc(C(=O)N2CCCCC2)cc1`: in data set [1], it took 0.19 µg/mL (≈ 0.457 µM) to inhibit growth (MIC). Besides, the selectivity ratio in data set [2] is > 337. In data set [3], the concentration for half-maximal inhibition (IC50) is > 64 µg/mL.
In the same order, the values of `COC(=O)NC(=O)c1ccsc1NC(=O)c1ccc(S(=O)(=O)N2CCCCCC2)cc1` are 0.22 µg/mL (≈ 0.473 µM), 42 and 9.13 µg/mL (≈ 19.6 µM).
`CCOC(=O)NC(=O)c1ccsc1NC(=O)c1ccc(S(=O)(=O)Nc2ccc(C)cc2)cc1` yielded an MIC in data set [1] of 3.56 µg/mL (≈ 7.3 µM).
For the compound `COC(=O)NC(=O)c1ccsc1NC(=O)c1ccc(S(=O)(=O)N2CCC2)cc1`, in data set [1], inhibition of growth (MIC) required 0.13 µg/mL (≈ 0.307 µM). For the same compound, the selectivity ratio in data set [2] amounted to 134. It took 17.5 µg/mL (≈ 41.3 µM) to reach half-maximal inhibition in data set [3] (IC50).
Compound `CCOC(=O)NC(=O)c1ccsc1NC(=O)c1ccc(S(=O)(=O)Nc2cccc(F)c2)cc1` registered a minimum inhibitory concentration (MIC) in data set [1] of 1.14 µg/mL (≈ 2.32 µM).
In the case of `COC(=O)NC(=O)c1ccsc1NC(=O)c1ccc(S(=O)(=O)NC2CCCCC2)cc1`, it took 0.92 µg/mL (≈ 1.98 µM) to inhibit growth in data set [1] (MIC). The selectivity ratio in data set [2] is > 70. Further, in data set [3], the IC50 was > 64 µg/mL.
`CCCCNS(=O)(=O)c1ccc(C(=O)Nc2sccc2C(=O)NC(=O)OC)cc1` displayed an MIC in data set [1] of 0.28 µg/mL (≈ 0.637 µM). The selectivity ratio in data set [2] was 105. The compound also yielded an IC50 in data set [3] of 29.5 µg/mL (≈ 67.1 µM).
`CCOC(=O)NC(=O)c1ccsc1NC(=O)c1ccc(S(=O)(=O)Nc2nccs2)cc1` had an MIC in data set [1] of 7.64 µg/mL (≈ 15.9 µM).
The same measure, in the same setting: the value for `CCOC(=O)NC(=O)c1ccsc1NC(=O)c1ccc(S(=O)(=O)Nc2ccc(Br)cc2)cc1` was 2.79 µg/mL (≈ 5.05 µM).
Turning to `CCOC(=O)NC(=O)c1ccsc1NC(=O)c1ccc(S(=O)(=O)Nc2ccc([N+](=O)[O-])cc2)cc1`, the MIC in data set [1] was 3.61 µg/mL (≈ 6.96 µM).
For the compound `CCCOC(=O)NC(=O)c1ccsc1NC(=O)c1ccc(S(=O)(=O)N2CCOCC2)cc1`, in data set [1], 2.45 µg/mL (≈ 5.09 µM) was the least that counted as inhibitory (MIC).
